Source: ChEMBL document CHEMBL1147184, “Design and synthesis of long-acting inhibitors of dipeptidyl peptidase IV” (Bioorg Med Chem, 2007)
The source made the active and inactive calls. The rule behind the calls is not given here.

Columns and labels:
Rattus norvegicus [1] = assay: Ex vivo inhibition of DPP4 in Sprague-Dawley rat plasma at 1 mg/kg, po after 6 hrs; type: functional
Summary of the method: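 Male SD rats, 6–7 weeks old, fasted at least 8 h, given a single oral dose of 1 mg/kg in 0.5% methylcellulose. Jugular blood taken before dosing and up to 10 h after. Plasma mixed 1:1 with 60 µM Gly-Pro-AMC. Initial rate taken from AMC fluorescence (ex 355/em 460 nm) at 37 °C. Percent inhibition calculated against basal activity.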

[2] = Stability in Tris buffer at pH 7.4; type: physicochemical
Summary of the method: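 Compound at 1 mg/mL in 100 mM Tris buffer, pH 7.4, held at room temperature. Remaining parent measured by LC/MS peak area at 0, 2, 6 and 24 h. Half-life obtained from a linear first-order fit of log(peak area/time-zero area) against time.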

Rattus norvegicus [3] = species on record: Rattus norvegicus; assay: animal or person; details: Sprague-Dawley, Plasma, po, 10 h, read-out: Inhibition
[4] = Drug level in blood of Sprague-Dawley rat at 1 mg/kg, po after 0.25 hrs in absence of glucuronidase; type: ADME, organism-based; set-up: dose 1 mg/kg, route oral; details: read-out: Drug uptake
Summary of the method: (§1)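 Male SD rats, fasted 24 h, given a single oral dose of 1 mg/kg as a solution in 0.5% methylcellulose. Blood drawn from the jugular vein. Plasma protein precipitated with acetonitrile, supernatant evaporated and reconstituted in mobile phase, then analysed by LC/MS/MS with no β-glucuronidase/arylsulfatase step.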

[5] = Drug level in blood of Sprague-Dawley rat at 1 mg/kg, po after 2 hrs in absence of glucuronidase; type: ADME, organism-based; set-up: dose 1 mg/kg, route oral; details: read-out: Drug uptake; summary of the method: as §1
[6] = Drug level in blood of Sprague-Dawley rat at 1 mg/kg, po after 6 hrs in absence of glucuronidase; type: ADME, organism-based; set-up: dose 1 mg/kg, route oral; details: read-out: Drug uptake; summary of the method: as §1
[7] = Oral bioavailability in Sprague-Dawley rat at 1 mg/5 ml/kg, po; type: ADME, organism-based; details: in vivo, 1 mg/kg
Summary of the method: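 Male SD rats, 5–7 weeks old, fasted 24 h, n = 3 per route. Oral dose 1 mg/5 mL/kg in 0.5% methylcellulose. Slow iv bolus of 0.3 mg/2 mL/kg in saline via jugular vein. Jugular blood sampled from 0 to 24 h; plasma analysed by LC/MS/MS. F = (AUCpo/Dpo)/(AUCiv/Div) × 100.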

Rattus norvegicus [8] = assay: Effect on plasma glucose level in orally dosed Sprague-Dawley rat by OGTT assay; type: functional, organism-based
Summary of the method: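 Male SD rats (400–460 g) fasted at least 20 h. Vehicle (0.5% methylcellulose) or drug at 0.01, 0.03 or 0.1 mg/kg given po at −30 min, then oral glucose 1 g/kg at 0 min. Tail blood taken at −5, 5, 10, 15, 30, 60 and 120 min. Plasma glucose read by glucose oxidase–peroxidase dye method. Mean ± SE, n = 8; Student's t-test vs vehicle.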

[9] = Oral bioavailability in Sprague-Dawley rat at 10 mg/5 ml/kg, po; type: ADME, organism-based; details: in vivo, 10 mg/kg
Summary of the method: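 Male SD rats, 5–7 weeks old, fasted 24 h. Oral dose 10 mg/5 mL/kg in 0.5% methylcellulose compared with iv bolus of 0.3 mg/2 mL/kg in saline via jugular vein. Plasma sampled from 0 to 24 h and measured by LC/MS/MS. F calculated from dose-normalised AUC ratio, po over iv.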

[10] = target: Dipeptidyl peptidase 4 (Rattus norvegicus) (UniProt P14740); assay: Inhibition of DPP4 in rat liver microsomes in presence of UDPGA; details: Microsome
Chain of Dipeptidyl peptidase 4 (Rattus norvegicus) (P14740 whole entry, looked up): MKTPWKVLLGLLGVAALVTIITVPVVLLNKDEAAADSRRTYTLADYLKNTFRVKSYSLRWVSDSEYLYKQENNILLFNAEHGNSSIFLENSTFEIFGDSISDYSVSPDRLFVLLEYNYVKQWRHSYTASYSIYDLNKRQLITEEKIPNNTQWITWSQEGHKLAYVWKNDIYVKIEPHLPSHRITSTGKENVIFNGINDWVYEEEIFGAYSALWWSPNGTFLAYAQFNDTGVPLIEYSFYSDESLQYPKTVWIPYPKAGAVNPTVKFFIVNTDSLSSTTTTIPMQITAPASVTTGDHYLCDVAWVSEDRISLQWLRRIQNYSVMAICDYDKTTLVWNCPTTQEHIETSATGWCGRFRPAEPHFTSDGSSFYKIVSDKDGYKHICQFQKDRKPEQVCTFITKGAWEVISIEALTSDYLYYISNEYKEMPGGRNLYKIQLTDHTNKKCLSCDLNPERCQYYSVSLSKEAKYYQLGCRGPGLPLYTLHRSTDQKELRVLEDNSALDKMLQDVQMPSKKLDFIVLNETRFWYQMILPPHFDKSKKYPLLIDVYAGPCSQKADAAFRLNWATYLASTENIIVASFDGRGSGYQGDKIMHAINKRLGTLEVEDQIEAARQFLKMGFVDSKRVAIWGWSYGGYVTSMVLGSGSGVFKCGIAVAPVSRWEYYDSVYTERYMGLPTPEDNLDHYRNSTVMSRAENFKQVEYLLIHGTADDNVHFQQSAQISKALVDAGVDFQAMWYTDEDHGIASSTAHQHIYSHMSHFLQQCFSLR

Q: With `COc1cc(O)cc(OC)c1[C@@H]1CN[C@H](C(=O)N2CCC[C@H]2C#N)C1` as the molecule, how does the inhibition in vivo at 1 mg/kg (Rattus norvegicus [1]) read?
A: 81%

Q: And the half-life [2]?
A: 59 h

Q: And the inhibition in vivo at 1 mg/kg (Rattus norvegicus [3])?
A: 66%

Q: For `Cc1cccc(C)c1[C@@H]1CN[C@H](C(=O)N2CCC[C@H]2C#N)C1`, which inhibition in vivo at 1 mg/kg (Rattus norvegicus [1]) is on record?
A: 91%

Q: For `CCOc1cc(O)cc(OCC)c1[C@@H]1CN[C@H](C(=O)N2CCC[C@H]2C#N)C1`, which inhibition in vivo at 1 mg/kg (Rattus norvegicus [1]) is on record?
A: 79%

Q: What about the inhibition in vivo at 1 mg/kg (Rattus norvegicus [3]) of the same molecule?
A: 50%

Q: For `C=CC[C@@H]1CN[C@H](C(=O)N2CCC[C@H]2C#N)C1`, which inhibition in vivo at 1 mg/kg (Rattus norvegicus [1]) is on record?
A: 38%

Q: Which results are given for `N#C[C@@H]1CCCN1C(=O)[C@@H]1C[C@H](c2cccc(O)c2)CN1`?
A: inhibition in vivo at 1 mg/kg (Rattus norvegicus [1]): 77%; half-life [2]: 20 h

Q: With `Cc1cc(C)c([C@@H]2CN[C@H](C(=O)N3CCC[C@H]3C#N)C2)c(C)c1O` as the molecule, how does the inhibition in vivo at 1 mg/kg (Rattus norvegicus [1]) read?
A: 39%

Q: What about the half-life [2] of the same molecule?
A: 40 h

Q: And the concentration at 0.25 h [4]?
A: 9.7 ng/mL

Q: And the concentration at 2 h [5]?
A: 0.65 ng/mL

Q: And the concentration at 6 h [6]?
A: 0.95 ng/mL

Q: With `N#C[C@@H]1CCCN1C(=O)[C@@H]1C[C@H](c2ccc(O)cc2)CN1` as the molecule, how does the inhibition in vivo at 1 mg/kg (Rattus norvegicus [1]) read?
A: 85%

Q: And the half-life [2]?
A: 21 h

Q: With `N#C[C@@H]1CCCN1C(=O)[C@@H]1C[C@H](C2C3CC4CC(C3)CC2C4)CN1` (stereo not given in full) as the molecule, how does the inhibition in vivo at 1 mg/kg (Rattus norvegicus [1]) read?
A: 47%

Q: With `CCc1cc(O)cc(C)c1[C@@H]1CN[C@H](C(=O)N2CCC[C@H]2C#N)C1` as the molecule, how does the inhibition in vivo at 1 mg/kg (Rattus norvegicus [1]) read?
A: 86%

Q: What about the half-life [2] of the same molecule?
A: 39 h

Q: With `N#C[C@@H]1CCCN1C(=O)[C@@H]1C[C@H](C2CCCCC2)CN1` as the molecule, how does the inhibition in vivo at 1 mg/kg (Rattus norvegicus [1]) read?
A: 38%

Q: For `Cc1cc(O)cc(C)c1[C@@H]1CN[C@H](C(=O)N2CCC[C@H]2C#N)C1`, which inhibition in vivo at 1 mg/kg (Rattus norvegicus [1]) is on record?
A: 88%

Q: What about the bioavailability [7] of the same molecule?
A: 3%

Q: And the half-life [2]?
A: 31 h

Q: What about the inhibition in vivo at 1 mg/kg (Rattus norvegicus [3]) of the same molecule?
A: 57%

Q: For `CC(C)C[C@@H]1CN[C@H](C(=O)N2CCC[C@H]2C#N)C1`, which inhibition in vivo at 1 mg/kg (Rattus norvegicus [1]) is on record?
A: 40%

Q: Which inhibition in vivo at 1 mg/kg (Rattus norvegicus [1]) does the source give for `N#C[C@@H]1CCCN1C(=O)[C@@H]1C[C@H](c2ccccc2O)CN1` here?
A: 43%

Q: What about the half-life [2] of the same molecule?
A: 3.2 h

Q: Which inhibition in vivo at 1 mg/kg (Rattus norvegicus [1]) does the source give for `C=C(C)C[C@@H]1CN[C@H](C(=O)N2CCC[C@H]2C#N)C1` here?
A: 27%

Q: Which inhibition in vivo at 1 mg/kg (Rattus norvegicus [1]) does the source give for `N#C[C@@H]1CCCN1C(=O)[C@@H]1C[C@H](c2ccccc2)CN1` here?
A: 60%

Q: With `CCC[C@@H]1CN[C@H](C(=O)N2CCC[C@H]2C#N)C1` as the molecule, how does the inhibition in vivo at 1 mg/kg (Rattus norvegicus [1]) read?
A: 50%

Q: Which inhibition in vivo at 1 mg/kg (Rattus norvegicus [1]) does the source give for `COc1c(O)ccc(C)c1[C@@H]1CN[C@H](C(=O)N2CCC[C@H]2C#N)C1` here?
A: 94%

Q: What about the bioavailability [7] of the same molecule?
A: 2%

Q: And the inhibition in vivo at 1 mg/kg (Rattus norvegicus [3])?
A: 86%

Q: For `N#C[C@@H]1CCCN1C(=O)[C@@H]1CCCN1`, which inhibition in vivo at 1 mg/kg (Rattus norvegicus [1]) is on record?
A: 20%

Q: With `N#C[C@@H]1CCCN1C(=O)[C@@H]1C[C@@H](c2ccccc2)CN1` as the molecule, how does the inhibition in vivo at 1 mg/kg (Rattus norvegicus [1]) read?
A: 17%

Q: Which inhibition in vivo at 1 mg/kg (Rattus norvegicus [1]) does the source give for `Cc1ccc(O)c(C)c1[C@@H]1CN[C@H](C(=O)N2CCC[C@H]2C#N)C1` here?
A: 95%

Q: And the half-life [2]?
A: 65 h

Q: And the Activity (Rattus norvegicus [8])?
A: Dose-dependent effect

Q: What about the inhibition in vivo at 1 mg/kg (Rattus norvegicus [3]) of the same molecule?
A: 83%

Q: Which results are given for `COc1cc(O)cc(C)c1[C@@H]1CN[C@H](C(=O)N2CCC[C@H]2C#N)C1`?
A: inhibition in vivo at 1 mg/kg (Rattus norvegicus [1]): 90%; bioavailability [9]: 0.1%; half-life [2]: 49 h; concentration at 0.25 h [4]: 0.49 ng/mL; Activity [10]: Active; inhibition in vivo at 1 mg/kg (Rattus norvegicus [3]): 73%
